# Assay results gathered from unrelated publications.
# Compare with care: the assays were run in different laboratories.
# Target: Tyrosine-protein kinase ABL2 (ABL2, Homo sapiens, UniProt P42684)
SMILES,observed,mode,method,tested at,measurement,value
CO[C@@H]1[C@H](N(C)C(=O)c2ccccc2)C[C@H]2O[C@]1(C)n1c3ccccc3c3c4c(c5c6ccccc6n2c5c31)C(=O)NC4,enzyme activity,inhibitor,,1 µM,inhibition,17%
Cc1ccc(NC(=O)c2ccnc(C(F)(F)F)c2)cc1-c1cc(OCCO)nc(N2CCOCC2)c1,binding,,competition with immobilised ligand,1 µM,remaining binding,99%
CC#CC(=O)N1CCC[C@H]1c1nc(-c2ccc(C(=O)Nc3ccccn3)cc2)c2c(N)nccn12,enzyme activity,inhibitor,,1 µM,inhibition,10%
C#Cc1cc(-c2cc(Nc3nc(N[C@@H](C)c4ccc(F)cn4)ncc3Cl)n[nH]2)ccc1C=O,enzyme activity,inhibitor,,0.2 µM,inhibition,26.4%
COc1ccc2oc(-c3ccc4nc(N)oc4c3)c/c(=N\c3ccccc3NC(=O)CCN)c2c1,binding,,,1 µM,remaining binding,101%
CCCCC(=O)Nc1ccc(-c2ccc3ncn(CCC)c(=O)c3c2)cn1,binding,,competition with immobilised ligand,0.5 µM,remaining binding,100%
COc1ccc2[nH]c3c4[nH]c5ccc(OC)cc5c4c4c(c3c2c1)C(=O)NC4=O,binding,,competition with immobilised ligand,1 µM,remaining binding,82%
C1=C/COCc2cc(ccc2OCCN2CCCC2)Nc2nccc(n2)-c2cccc(c2)COC/1,binding,,,0.1 µM,remaining binding,74%
